Measured values from ChEMBL document CHEMBL1165950, “Design and synthesis of new potent anticancer pyrazoles with high FLT3 kinase inhibitory selectivity” (Bioorg Med Chem, 2010).

Legend:
Assay type in all cases: functional
[1] = Cytotoxicity against human […] cells assessed as cell growth at 0.001 uM after 48 hrs by sulforhodamine B assay; conditions: read-out: Activity
HCT-116 = experiment: Cytotoxicity against human HCT116 cells assessed as cell growth at 0.001 uM after 48 hrs by sulforhodamine B assay; conditions: HCT-116, 48 h, read-out: Activity
OVCAR-3 [2] = experiment: Cytotoxicity against human OVCAR-3 cells assessed as cell growth at 0.01 uM after 48 hrs by sulforhodamine B assay; conditions: OVCAR-3, 48 h, read-out: Activity
SW-620 = experiment: Cytotoxicity against human SW620 cells assessed as cell growth at 100 nM after 48 hrs by sulforhodamine B assay; conditions: SW-620, 48 h, read-out: Activity
NCI-H460 = experiment: Cytotoxicity against human NCI-H460 cells assessed as cell growth at 10 uM; conditions: read-out: Activity
Method in brief: (§1)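 NCI-60 screen: cells grown in RPMI 1640 with 5% FBS and 2 mM L-glutamine, plated at 5000–40,000 cells/well according to doubling time, and preincubated 24 h at 37 °C, 5% CO2. The single 10 µM dose (DMSO stock) was added, then incubated 48 h. Cells were TCA-fixed and stained with 0.4% SRB, read at 515 nm, and growth % calculated against time-zero and control plates.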

NCI/ADR-RES = experiment: Cytotoxicity against human NCI/ADR-RES cells assessed as cell growth at 10 uM; conditions: read-out: Activity; method in brief: as §1
OVCAR-3 [3] = experiment: Cytotoxicity against human OVCAR-3 cells assessed as cell growth at 10 uM after 48 hrs by sulforhodamine B assay; conditions: OVCAR-3, 48 h, read-out: Activity
KM12 = experiment: Cytotoxicity against human KM12 cells assessed as cell growth at 1 uM after 48 hrs by sulforhodamine B assay; conditions: KM12, 48 h, read-out: Activity
OVCAR-3 [4] = experiment: Cytotoxicity against human OVCAR-3 cells assessed as cell growth at 0.001 uM after 48 hrs by sulforhodamine B assay; conditions: OVCAR-3, 48 h, read-out: Activity
COLO 205 [5] = experiment: Growth inhibition of human COLO205 cells after 48 hrs by sulforhodamine B assay; conditions: COLO 205, 48 h; for CC50: read-out: LC50 (the source's name)
Method in brief: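 NCI five-dose SRB assay in RPMI 1640 with 5% FBS and 2 mM L-glutamine. Cells were preincubated 24 h, then exposed 48 h at 37 °C to five concentrations (10-fold or half-log serial dilutions from DMSO stocks). TCA fixation, SRB staining, and absorbance at 515 nm followed. IC50 was taken where [(Ti−Tz)/(C−Tz)]×100 = 50, with Tz as time-zero cell density.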

COLO 205 [6] = experiment: Cytotoxicity against human COLO205 cells assessed as cell growth at 10 uM; conditions: read-out: Activity
Method in brief: (§2)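 Single-dose NCI-60 screen at 10 µM. Cells were grown in RPMI 1640 with 5% FBS and 2 mM L-glutamine, then treated for 48 h at 37 °C. Protein was measured by SRB staining with absorbance at 515 nm. Percentage growth was recorded, and inhibition percentage was calculated as 100 minus growth percentage.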

HCC 2998 [7] = experiment: Cytotoxicity against human HCC2998 cells assessed as cell growth at 10 uM; conditions: read-out: Activity; method in brief: as §2
HCC 2998 [8] = experiment: Cytotoxicity against human HCC2998 cells assessed as cell growth at 0.01 uM after 48 hrs by sulforhodamine B assay; conditions: HCC 2998, 48 h, read-out: Activity
T47D = experiment: Cytotoxicity against human T47D cells assessed as cell growth at 100 nM after 48 hrs by sulforhodamine B assay; conditions: read-out: Activity
A549 = experiment: Cytotoxicity against human A549 cells assessed as cell growth at 0.001 uM after 48 hrs by sulforhodamine B assay; conditions: A549, 48 h, read-out: Activity
Method in brief: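 NCI-60 five-dose screen. Cells were grown in RPMI 1640 with 5% FBS and 2 mM L-glutamine, plated at 5000–40,000 cells/well and preincubated for 24 h. Time-zero plates were TCA-fixed. DMSO-solubilized drug was added at five concentrations (10-fold or ½-log serial dilutions) for 48 h at 37 °C, 5% CO2. Cells were TCA-fixed, stained with 0.4% SRB and read at 515 nm. Percent growth used time-zero, control and test absorbances.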

IGROV-1 = experiment: Cytotoxicity against human IGROV1 cells assessed as cell growth at 100 nM after 48 hrs by sulforhodamine B assay; conditions: IGROV-1, 48 h, read-out: Activity
OVCAR-3 [9] = experiment: Cytotoxicity against human OVCAR-3 cells assessed as cell growth at 1 uM after 48 hrs by sulforhodamine B assay; conditions: OVCAR-3, 48 h, read-out: Activity
EKVX = experiment: Cytotoxicity against human EKVX cells assessed as cell growth at 100 nM after 48 hrs by sulforhodamine B assay; conditions: read-out: Activity
COLO 205 [10] = experiment: Cytotoxicity against human COLO205 cells assessed as cell growth at 10 uM after 48 hrs by sulforhodamine B assay; conditions: COLO 205, 48 h, read-out: Activity
SN12C = experiment: Growth inhibition of human SN12C cells after 48 hrs by sulforhodamine B assay
Method in brief: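 NCI 60-cell screen, five-dose mode. Cells grown in RPMI 1640 with 5% FBS and 2 mM L-glutamine and plated at 5000-40,000 cells/well according to doubling time. After 24 h preincubation, a Tz plate was TCA-fixed. Five concentrations (10-fold or 1/2 log dilutions) were applied for 48 h at 37 °C. SRB staining read at 515 nm. IC50 taken from [(Ti-Tz)/(C-Tz)]×100 = 50.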

SR = experiment: Cytotoxicity against human SR cells assessed as cell growth at 10 uM after 48 hrs by sulforhodamine B assay; conditions: read-out: Activity
OVCAR-4 = experiment: Cytotoxicity against human OVCAR4 cells assessed as cell growth at 0.01 uM after 48 hrs by sulforhodamine B assay; conditions: OVCAR-4, 48 h, read-out: Activity
OVCAR-8 = experiment: Cytotoxicity against human OVCAR8 cells assessed as cell growth at 1 uM after 48 hrs by sulforhodamine B assay; conditions: OVCAR-8, 48 h, read-out: Activity
UO-31 = experiment: Cytotoxicity against human UO31 cells assessed as cell growth at 10 uM; conditions: read-out: Activity; method in brief: as §1
HOP-92 = experiment: Cytotoxicity against human HOP92 cells assessed as cell growth at 0.01 uM after 48 hrs by sulforhodamine B assay; conditions: HOP-92, 48 h, read-out: Activity
SF-539 = experiment: Cytotoxicity against human SF539 cells assessed as cell growth at 0.001 uM after 48 hrs by sulforhodamine B assay; conditions: SF-539, 48 h, read-out: Activity
MOLT-4 = experiment: Cytotoxicity against human MOLT4 cells assessed as cell growth at 1 uM after 48 hrs by sulforhodamine B assay; conditions: MOLT-4, 48 h, read-out: Activity
NCI-H23 = experiment: Cytotoxicity against human NCI-H23 cells assessed as cell growth at 0.001 uM after 48 hrs by sulforhodamine B assay; conditions: NCI-H23, 48 h, read-out: Activity
SK-MEL-5 = experiment: Cytotoxicity against human SK-MEL-5 cells assessed as cell growth at 10 uM; conditions: read-out: Activity; method in brief: as §1
SK-OV-3 = experiment: Cytotoxicity against human SKOV3 cells assessed as cell growth at 10 uM; conditions: read-out: Activity; method in brief: as §1

Row | Structure (SMILES) | growth at 0.001 µM [1] [%] | growth at 0.001 µM (HCT-116) [%] | growth at 0.01 µM (OVCAR-3 [2]) [%] | growth at 0.1 µM (SW-620) [%] | growth at 10 µM (NCI-H460) [%] | growth at 10 µM (NCI/ADR-RES) [%] | growth at 10 µM (OVCAR-3 [3]) [%] | growth at 1 µM (KM12) [%] | growth at 0.001 µM (OVCAR-3 [4]) [%] | GI50 (COLO 205 [5]) [µM] | TGI (COLO 205 [5]) [µM] | CC50 (COLO 205 [5]) [µM] | growth at 10 µM (COLO 205 [6]) [%] | growth at 10 µM (HCC 2998 [7]) [%] | growth at 0.01 µM (HCC 2998 [8]) [%] | growth at 0.1 µM (T47D) [%] | growth at 0.001 µM (A549) [%] | growth at 0.1 µM (IGROV-1) [%] | growth at 1 µM (OVCAR-3 [9]) [%] | growth at 0.1 µM (EKVX) [%] | other results
1 | COc1cc(C)cc(-c2c(-c3ccnc(-c4ccc(N(C)C)cc4)c3)cnn2CC#N)c1 | 100 | 102 | 63 | 12 | -5.33 | -15.4 | 1 | -43 | 98 | 0.22 | > 100 | > 100 | -71.1 | -57.5 | 30 | 44 | 95 | 2 | 3 | 14 | growth at 10 µM (COLO 205 [10]): 4%; GI50 (SN12C): 0.398 µM; LC50 (SN12C): > 100 µM; TGI (SN12C): > 100 µM; growth at 10 µM (SR): -38%; growth at 0.01 µM (OVCAR-4): 77%; growth at 1 µM (OVCAR-8): 12%; growth at 10 µM (UO-31): 22.1%; growth at 0.01 µM (HOP-92): -9%; growth at 0.001 µM (SF-539): 104%; growth at 1 µM (MOLT-4): -2%; growth at 0.001 µM (NCI-H23): 86%; growth at 10 µM (SK-MEL-5): -18.4%; growth at 10 µM (SK-OV-3): -3.63%
2 | COc1cc(C)cc(-c2c(-c3ccnc(-c4ccc(C(C)=O)cc4)c3)cnn2CC#N)c1 | 95 | 97 | 106 | 71 | 104 | 60.1 | -17 | 9 | 103 | 1.95 | 3.7 | 7.02 | 42.6 | 80.8 | 98 | 87 | 95 | 83 | -10 | 91 | growth at 10 µM (COLO 205 [10]): -67%; GI50 (SN12C): 4.49 µM; LC50 (SN12C): > 100 µM; TGI (SN12C): > 100 µM; growth at 10 µM (SR): 28%; growth at 0.01 µM (OVCAR-4): 101%; growth at 1 µM (OVCAR-8): 8%; growth at 10 µM (UO-31): 57.4%; growth at 0.01 µM (HOP-92): 69%; growth at 0.001 µM (SF-539): 92%; growth at 1 µM (MOLT-4): 7%; growth at 0.001 µM (NCI-H23): 94%; growth at 10 µM (SK-MEL-5): 49.2%; growth at 10 µM (SK-OV-3): 97.8%
3 | Cc1cc(O)cc(-c2nn(CC#N)cc2-c2ccnc(-c3ccc(N(C)C)cc3)c2)c1 | 96 | 95 | 91 | 83 | 25.6 | 6.33 | -70 | -9 | 105 | 1.95 | 4.13 | 87.8 | 38.9 | 53.5 | 88 | 82 | 104 | 87 | -40 | 81 | growth at 10 µM (COLO 205 [10]): -82%; GI50 (SN12C): 4.28 µM; LC50 (SN12C): > 100 µM; TGI (SN12C): 30 µM; growth at 10 µM (SR): 4%; growth at 0.01 µM (OVCAR-4): 108%; growth at 1 µM (OVCAR-8): 27%; growth at 10 µM (UO-31): 52.4%; growth at 0.01 µM (HOP-92): 85%; growth at 0.001 µM (SF-539): 97%; growth at 1 µM (MOLT-4): 11%; growth at 0.001 µM (NCI-H23): 94%; growth at 10 µM (SK-MEL-5): -16.3%; growth at 10 µM (SK-OV-3): 18%
4 | COc1cc(C)cc(-c2nn(CC#N)cc2-c2ccnc(-c3ccc(N(C)C)cc3)c2)c1 | 104 | 96 | 95 | 14 | 2.65 | -28 | -42 | -37 | 106 | 0.32 | 7.69 | 3.91 | -73.2 | -46.5 | 107 | 24 | 97 | 16 | -41 | 43 | growth at 10 µM (COLO 205 [10]): -61%; GI50 (SN12C): 0.73 µM; LC50 (SN12C): > 100 µM; TGI (SN12C): 33.1 µM; growth at 10 µM (SR): 8%; growth at 0.01 µM (OVCAR-4): 98%; growth at 1 µM (OVCAR-8): 14%; growth at 10 µM (UO-31): 37.9%; growth at 0.01 µM (HOP-92): 93%; growth at 0.001 µM (SF-539): 102%; growth at 1 µM (MOLT-4): 13%; growth at 0.001 µM (NCI-H23): 93%; growth at 10 µM (SK-MEL-5): 2.26%; growth at 10 µM (SK-OV-3): 2.56%
